Measurements from ChEMBL document CHEMBL1909621, “Synthesis and biological evaluation of novel nitrogen- and sulfur-containing hetero-1,4-naphthoquinones as potent antifungal and antibacterial agents” (2011).
Values after ≈ are worked out from the molar mass of the structure shown. Active and inactive are the calls of the source. No cut-off for these calls is given here.

Legend:
Type in all cases: functional
Yamadazyma tenuis [1] = assay: Antifungal activity against Candida tenuis VKM Y-70 at 0.1% after 48 to 72 hrs by diffusion technique
How it was run: (§1)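 Fungi. Disk diffusion: 10⁹ spores (cells)/1 mL inoculum. Incubated 48–72 h at 28–30 °C. Zone around disk measured, with a nystatin control disk. Serial dilution: compounds dissolved in DMSO and diluted into wort agar, then inoculated. Incubated at 30 °C for 24–72 h. MIC recorded.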

Mycobacterium [2] = assay: Antibacterial activity against Mycobacterium luteum b-917 after 24 to 72 hrs by serial dilution technique
Staphylococcus aureus [3] = assay: Antibacterial activity against Staphylococcus aureus 209-P at 0.1% after 24 hrs by diffusion technique
Yamadazyma tenuis [4] = assay: Antifungal activity against Candida tenuis VKM Y-70 after 24 to 72 hrs by serial dilution technique; how it was run: as §1
Mycobacterium [5] = assay: Antibacterial activity against Mycobacterium luteum b-917 at 0.1% after 24 hrs by diffusion technique
Staphylococcus aureus [6] = assay: Antibacterial activity against Staphylococcus aureus 209-P at 0.5% after 24 hrs by diffusion technique
Aspergillus niger [7] = assay: Antifungal activity against Aspergillus niger F-1119 after 24 to 72 hrs by serial dilution technique; how it was run: as §1
Escherichia coli [8] = assay: Antibacterial activity against Escherichia coli B-906 after 24 to 72 hrs by serial dilution technique
Yamadazyma tenuis [9] = assay: Antifungal activity against Candida tenuis VKM Y-70 at 0.5% after 48 to 72 hrs by diffusion technique; how it was run: as §1
Escherichia coli [10] = assay: Antibacterial activity against Escherichia coli B-906 at 0.1% after 24 hrs by diffusion technique
Mycobacterium [11] = assay: Antibacterial activity against Mycobacterium luteum b-917 at 0.5% after 24 hrs by diffusion technique
Aspergillus niger [12] = assay: Antifungal activity against Aspergillus niger F-1119 at 0.1% after 48 to 72 hrs by diffusion technique; how it was run: as §1
Staphylococcus aureus [13] = assay: Antibacterial activity against Staphylococcus aureus 209-P after 24 to 72 hrs by serial dilution technique
Escherichia coli [14] = assay: Antibacterial activity against Escherichia coli B-906 at 0.5% after 24 hrs by diffusion technique
Aspergillus niger [15] = assay: Antifungal activity against Aspergillus niger F-1119 at 0.5% after 48 to 72 hrs by diffusion technique; how it was run: as §1

Row | Compound | inhibition zone (IZ) (Yamadazyma tenuis [1]) [mm] | inhibition (Mycobacterium [2]) | diameter of the inhibition zone (DIZ) (Staphylococcus aureus [3]) [mm] | MIC (Yamadazyma tenuis [4]) [µg/mL] | diameter of the inhibition zone (DIZ) (Mycobacterium [5]) [mm] | diameter of the inhibition zone (DIZ) (Yamadazyma tenuis [1]) [mm] | diameter of the inhibition zone (DIZ) (Staphylococcus aureus [6]) [mm] | inhibition (Aspergillus niger [7]) | inhibition (Escherichia coli [8]) | diameter of the inhibition zone (DIZ) (Yamadazyma tenuis [9]) [mm] | diameter of the inhibition zone (DIZ) (Escherichia coli [10]) [mm] | diameter of the inhibition zone (DIZ) (Mycobacterium [11]) [mm] | diameter of the inhibition zone (DIZ) (Aspergillus niger [12]) [mm] | inhibition (Staphylococcus aureus [13]) | diameter of the inhibition zone (DIZ) (Escherichia coli [14]) [mm] | diameter of the inhibition zone (DIZ) (Aspergillus niger [15]) [mm] | MIC (Mycobacterium [2]) [µg/mL] | MIC (Aspergillus niger [7]) [µg/mL] | MIC (Staphylococcus aureus [13]) [µg/mL] | inhibition (Yamadazyma tenuis [4])
1 | NYSTATIN | 19 | – | – | – | – | – | – | – | – | – | – | – | – | – | – | – | – | – | – | –
2 | O=C1C2=C(SCCSCCSC3=C(SCCSCCS2)C(=O)c2ccccc2C3=O)C(=O)c2ccccc21 | – | inactive | 0 | 31.2 (≈ 50.6 µM) | 0 | 0 | 0 | inactive | inactive | 0 | 0 | 0 | 0 | inactive | 0 | 0 | – | – | – | –
3 | O=C1C(Cl)=C(SCCCCCCCCCO)C(=O)c2ccccc21 | – | inactive | 0 | 31.2 (≈ 85 µM) | 0 | 0 | 0 | inactive | inactive | 0 | 0 | 0 | 0 | inactive | 0 | 0 | – | – | – | –
4 | O=C1C(Cl)=C(SCc2ccc(Cl)cc2)C(=O)c2ccccc21 | – | – | 0 | 15.6 (≈ 44.7 µM) | 0 | 10 | 7 | – | inactive | 14 | 0 | 0 | 0 | inactive | 0 | 7 | 500 (≈ 1430 µM) | 15.6 (≈ 44.7 µM) | – | –
5 | CN[C@H](CC(C)C)C(=O)N[C@H]1C(=O)N[C@@H](CC(N)=O)C(=O)N[C@H]2C(=O)N[C@H]3C(=O)N[C@H](C(=O)N[C@H](C(=O)O)c4cc(O)cc(O)c4-c4cc3ccc4O)[C@H](O)c3ccc(c(Cl)c3)Oc3cc2cc(c3O[C@@H]2O[C@H](CO)[C@@H](O)[C@H](O)[C@H]2O[C@H]2C[C@](C)(N)[C@H](O)[C@H](C)O2)Oc2ccc(cc2Cl)[C@H]1O [VANCOMYCIN] | – | – | 15 | – | 18 | – | – | – | – | – | 14 | – | – | – | – | – | – | – | – | –
6 | O=C1C(Sc2nc3ccc([N+](=O)[O-])cc3s2)=C(Sc2nc3ccc([N+](=O)[O-])cc3s2)C(=O)c2ccccc21 | – | – | 0 | 15.6 (≈ 27 µM) | 0 | 15 | 8 | – | inactive | 24 | 0 | 11.7 | 8 | inactive | 0 | 15 | 125 (≈ 216 µM) | 31.2 (≈ 53.9 µM) | – | –
7 | O=C1C(SCCCCO)=C(SCCCCO)C(=O)c2ccccc21 | – | – | 18 | 7.8 (≈ 21.3 µM) | 22 | 0 | 26 | – | inactive | 8 | 0 | 31 | 0 | – | 0 | 6 | 15.6 (≈ 42.6 µM) | 31.2 (≈ 85.1 µM) | 15.6 (≈ 42.6 µM) | –
8 | O=C1CCSC2=C(SCCC(=O)OCC3(CO1)COC(=O)CCSC1=C(SCCC(=O)OC3)C(=O)c3ccccc3C1=O)C(=O)c1ccccc1C2=O | – | inactive | 0 | 15.6 (≈ 19.6 µM) | 0 | 0 | 0 | inactive | inactive | 0 | 0 | 0 | 0 | inactive | 0 | 0 | – | – | – | –
9 | O=C1C(SCc2ccc(Cl)cc2)=C(SCc2ccc(Cl)cc2)C(=O)c2ccccc21 | – | – | 0 | 15.6 (≈ 33.1 µM) | 0 | 0 | 0 | – | inactive | 7.4 | 0 | 0 | 0 | inactive | 0 | 0 | 125 (≈ 265 µM) | 31.2 (≈ 66.2 µM) | – | –
10 | CCOC1=C(SCCCCO)C(=O)c2ccccc2C1=O | – | – | 12 | 15.6 (≈ 50.9 µM) | 14.7 | 8.4 | 19.4 | – | inactive | 14.7 | 0 | 25.4 | 0 | – | 0 | 10 | 31.2 (≈ 102 µM) | 31.2 (≈ 102 µM) | 250 (≈ 816 µM) | –
11 | CCOC1=C(SCc2c(C)cc(C)cc2C)C(=O)c2ccccc2C1=O | – | inactive | 0 | 62.5 (≈ 171 µM) | 0 | 0 | 0 | inactive | inactive | 0 | 0 | 0 | 0 | inactive | 0 | 0 | – | – | – | –
12 | O=C1C(SCCCCCCCCCO)=C(SCCCCCCCCCO)C(=O)c2ccccc21 | – | – | 0 | – | 0 | 0 | 0 | inactive | inactive | 0 | 0 | 0 | 0 | – | 0 | 6 | – | – | 250 (≈ 493 µM) | inactive
13 | O=C1C(SCc2ccco2)=C(SCc2ccco2)C(=O)c2ccccc21 | – | – | 0 | 15.6 (≈ 40.8 µM) | 7.7 | 0 | 7 | – | inactive | 0 | 0 | 10.4 | 8 | inactive | 0 | 10 | – | 62.5 (≈ 163 µM) | – | –
14 | O=C1C(Sc2ncccn2)=C(Sc2ncccn2)C(=O)c2ccccc21 | – | – | 6 | 125 (≈ 330 µM) | 6.7 | 6 | 9 | – | – | 7 | 0 | 11.7 | 7 | – | 0 | 9 | 500 (≈ 1320 µM) | 500 (≈ 1320 µM) | 62.5 (≈ 165 µM) | –
15 | Cc1cc(C)c(CSC2=C(SCc3c(C)cc(C)cc3C)C(=O)c3ccccc3C2=O)c(C)c1 | – | inactive | 0 | 125 (≈ 257 µM) | 0 | 0 | 0 | inactive | inactive | 0 | 0 | 0 | 0 | inactive | 0 | 0 | – | – | – | –
